Measurements: PMC3609577 (Diabetes, 2013)

What was measured:
A549 cells = test: Intracellular NAD+ levels in A549 cells; assay type: cell-based, human; conditions: for Intracellular NAD+ levels over time in cells incubated in PBS: A549 cells in PBS, quercetin 50 μmol/L, apigenin 25 μmol/L; for Intracellular NAD+ levels, dose response: A549 cells, 6 h incubation
[1] = test system: C57BL/6 mice on a high-fat diet; test: Glucose homeostasis and liver lipid metabolism in high-fat diet obese mice; assay type: in vivo, mouse
HepG2 cells [2] = test: Lipid accumulation in HepG2 cells; assay type: cell-based, human; conditions: 0.5 mmol/L oleate/palmitate (2:1) plus 25 μmol/L apigenin
[3] = target: T1, endogenous CD38 (A549 cells) (Homo sapiens, UniProt P28907); test: Endogenous CD38 NAD+ase activity in protein lysates from A549 cells; assay type: biochemical
T1 sequence (P28907 1-300): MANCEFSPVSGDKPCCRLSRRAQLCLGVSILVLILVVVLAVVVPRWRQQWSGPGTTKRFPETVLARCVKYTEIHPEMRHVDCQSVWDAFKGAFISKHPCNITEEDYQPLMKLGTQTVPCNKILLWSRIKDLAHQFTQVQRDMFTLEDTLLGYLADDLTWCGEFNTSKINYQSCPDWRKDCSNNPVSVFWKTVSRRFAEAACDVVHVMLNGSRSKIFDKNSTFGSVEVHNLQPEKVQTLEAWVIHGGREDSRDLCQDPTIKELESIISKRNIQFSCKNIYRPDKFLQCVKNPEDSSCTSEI

AMPK = conditions: cited from earlier work
[4] = test system: wild-type and CD38 knockout MEFs; test: Intracellular NAD+ levels in wild-type and CD38 knockout MEFs; assay type: cell-based, mouse; conditions: quercetin 50 μmol/L, 6 h; for Intracellular NAD+ levels in CD38 knockout MEFs: apigenin 25 μmol/L
recombinant human CD38 [5] = target: T2, recombinant human CD38 (Homo sapiens, UniProt P28907); test: In vitro CD38 ADP-ribosyl-cyclase activity; assay type: biochemical
T2 sequence (P28907 43-300 limits assumed): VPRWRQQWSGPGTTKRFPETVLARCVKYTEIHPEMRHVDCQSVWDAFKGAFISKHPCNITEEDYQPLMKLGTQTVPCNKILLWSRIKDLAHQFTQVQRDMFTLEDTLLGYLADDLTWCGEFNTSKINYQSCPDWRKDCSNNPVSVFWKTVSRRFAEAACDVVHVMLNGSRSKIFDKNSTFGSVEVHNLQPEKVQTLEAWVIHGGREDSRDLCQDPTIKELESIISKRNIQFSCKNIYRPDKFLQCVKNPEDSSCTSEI

HepG2 cells [6] = test: Protein acetylation in HepG2 cells; assay type: cell-based, human
atherosclerosis in mice = conditions: cited from earlier work
CD38 [7] = target: T3, CD38 (Mus musculus, UniProt P56528); test: Liver CD38 activity, NAD+ and protein readouts in high-fat diet obese mice; assay type: in vivo; conditions: 100 mg/kg i.p. daily for 1 week vs vehicle
T3 sequence (P56528 1-304): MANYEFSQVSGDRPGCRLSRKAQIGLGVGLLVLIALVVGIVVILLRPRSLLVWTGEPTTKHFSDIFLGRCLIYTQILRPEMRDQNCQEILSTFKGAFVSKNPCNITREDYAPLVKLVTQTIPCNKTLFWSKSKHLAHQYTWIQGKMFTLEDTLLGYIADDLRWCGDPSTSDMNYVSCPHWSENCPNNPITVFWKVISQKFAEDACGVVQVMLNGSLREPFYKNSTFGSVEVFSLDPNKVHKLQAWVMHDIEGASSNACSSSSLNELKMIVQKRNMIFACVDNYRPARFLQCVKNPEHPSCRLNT
Method in brief: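 Twelve 20-week-old C57BL/6 mice were fed a high-fat diet (60% of calories from fat) ad libitum for 4 weeks, then randomised into two groups. Groups received the test compound at 100 mg/kg i.p. or DMSO vehicle once daily for 7 days while staying on the diet. Hepatic NAD+ was measured by enzymatic cycling. Liver lysates were immunoblotted with anti-acetyl-lysine and quantified as intensity-profile area; n = 3 per group.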

recombinant human CD38 [8] = target: T2, recombinant human CD38; test: In vitro CD38 NAD+ase activity; assay type: biochemical
SIRT1 = conditions: cited from earlier work
CD38 [9] = conditions: ref Kellenberger et al. 19; cited from earlier work

O=c1cc(-c2ccc(O)cc2)oc2cc(O)cc(O)c12 [apigenin, 5,7-dihydroxy-2-(4-hydroxyphenyl)-4H-1-benzopyran-4-one]
Intracellular NAD+ levels over time in cells incubated in PBS (A549 cells): protected against NAD^+ depletion | Intracellular NAD+ levels, dose response (A549 cells): increased NAD^+ levels in cells in a dose-dependent manner | Total triglyceride content in the liver ([1]; 100 mg/kg i.p. daily for 1 week vs control): lower triglyceride levels in the liver | Liver mRNA expression of lipid oxidation markers (RT-PCR) ([1]; 100 mg/kg i.p. daily for 1 week vs vehicle): increased expression of the enzymes MCAD and LCAD in the liver | Glucose homeostasis (glucose tolerance test, AUC) ([1]; 100 mg/kg i.p. daily for 1 week, 1.5 g/kg i.p. dextrose): improve glucose homeostasis | Food intake and body weight during treatment ([1]; 100 mg/kg i.p. daily for 7 days vs vehicle): no difference in these parameters between groups | Fasting blood glucose levels ([1]; 100 mg/kg i.p. daily, 24 h fasting, day 7): significantly lower | Blood glucose levels, ad libitum feeding ([1]; 100 mg/kg i.p. daily, after 4 days of treatment vs control): significantly lower blood glucose levels | Lipid accumulation (total triglycerides) in cells (HepG2 cells [2]): decreases lipid accumulation in cells | IC50 [3]: 14.8 ± 2.2 µM | AMPK activation (AMPK): very poor AMPK activator | Intracellular NAD+ levels in CD38 knockout MEFs [4]: had no effect on NAD^+ levels | IC50 (recombinant human CD38 [5]): 12.8 ± 1.6 µM | Total protein acetylation (HepG2 cells [6]; apigenin 25 μmol/L, 6 h): decreases total protein acetylation | Acetylation of p53 (K382) and RelA/p65 (K310) (HepG2 cells [6]; apigenin 25 M (so in the source), 4 hours, MG132 10 µM): decreased acetylation of p53 at K382 and also of RelA/p65 at K310 | Atherosclerosis in mice (atherosclerosis in mice): ameliorate atherosclerosis in mice | CD38 activity in the liver (CD38 [7]): decreased CD38 activity in the liver | Global acetylation of proteins in liver (acetyl-lysine antibody) (CD38 [7]): statistically significant decrease in global acetylation of proteins | Hepatic NAD+ levels (CD38 [7]): increase in hepatic NAD^+ levels | Liver expression of CD38, SIRT1, Nampt (immunoblot) (CD38 [7]): no significant differences in the expression of CD38, SIRT1, or Nampt | Liver phosphorylation (Thr172) and total levels of AMPK (immunoblot) (CD38 [7]): did not see any changes in phosphorylation or total levels of AMPK

O=c1c(O)c(-c2ccc(O)c(O)c2)oc2cc(O)cc(O)c12 [quercetin, 2-(3,4-dihydroxyphenyl)-3,5,7-trihydroxy-4H-chromen-4-one]
Intracellular NAD+ levels over time in cells incubated in PBS (A549 cells): NAD^+ levels were stable over time | Intracellular NAD+ levels, dose response (A549 cells): promotes an increase in intracellular NAD^+ in a dose-dependent manner | IC50 [3]: 16.4 ± 1.8 µM | Intracellular NAD+ levels in CD38 knockout MEFs [4]: does not further increase NAD^+ levels in CD38 knockout MEFs | Intracellular NAD+ levels in wild-type MEFs ([4]; wild-type MEFs): promotes an increase in NAD^+ in the wild-type MEFs | IC50 (recombinant human CD38 [8]): 13.8 ± 2.1 µM | Atherosclerosis in mice (atherosclerosis in mice): ameliorate atherosclerosis in mice | SIRT1 activation in vitro (SIRT1): activate SIRT1 in vitro | CD38 inhibition in vitro (CD38 [9]): inhibit CD38 in vitro
